Calls of active or inactive are those of the source. The rule behind the calls is not given here.
Assays:
[1] = molecular target: Voltage-gated potassium channel, KQT; KCNQ2(Kv7.2)/KCNQ3(Kv7.3) (Homo sapiens, UniProt O43525+O43526); assay: Agonist activity at KCNQ2/KCNQ3 expressed in CHO cells assessed as increase in KCl-induced 86Rb+ efflux incubated for 10 mins prior to KCl-induction by liquid scintillation counting; type: functional, cell-based
[2] = molecular target: Voltage-gated potassium channel, IKs; KCNQ1(Kv7.1)/KCNE1(MinK) (Homo sapiens, UniProt P15382+P51787); assay: Antagonist activity at KCNQ1/MINK expressed in CHO cells assessed as inhibition of KCl-induced 86Rb+ efflux incubated for 10 mins prior to KCl-induction by liquid scintillation counting; type: functional, cell-based
Chain of Voltage-gated potassium channel, IKs; KCNQ1(Kv7.1)/KCNE1(MinK) (P51787 whole entry): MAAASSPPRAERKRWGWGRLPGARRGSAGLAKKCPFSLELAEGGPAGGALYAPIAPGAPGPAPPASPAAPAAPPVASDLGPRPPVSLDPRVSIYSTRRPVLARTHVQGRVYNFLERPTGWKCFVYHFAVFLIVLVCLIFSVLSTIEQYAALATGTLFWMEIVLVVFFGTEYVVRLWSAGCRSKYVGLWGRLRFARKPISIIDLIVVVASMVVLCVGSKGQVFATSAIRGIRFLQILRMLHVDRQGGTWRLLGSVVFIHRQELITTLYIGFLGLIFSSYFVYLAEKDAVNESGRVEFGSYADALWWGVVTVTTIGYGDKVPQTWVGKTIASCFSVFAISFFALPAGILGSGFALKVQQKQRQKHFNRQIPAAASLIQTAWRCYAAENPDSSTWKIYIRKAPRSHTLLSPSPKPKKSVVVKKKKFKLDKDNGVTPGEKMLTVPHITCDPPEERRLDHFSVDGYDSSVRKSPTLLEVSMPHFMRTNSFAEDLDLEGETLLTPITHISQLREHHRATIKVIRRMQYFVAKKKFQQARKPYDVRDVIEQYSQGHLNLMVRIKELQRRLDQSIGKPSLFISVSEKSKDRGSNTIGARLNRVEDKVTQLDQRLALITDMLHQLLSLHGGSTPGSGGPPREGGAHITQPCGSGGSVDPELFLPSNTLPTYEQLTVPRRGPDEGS

[3] = molecular target: Voltage-gated potassium channel KCNQ3/KCNQ5 (Homo sapiens, UniProt O43525+Q9NR82); assay: Agonist activity at KCNQ3/KCNQ5 expressed in CHO cells increase in KCl-induced 86Rb+ efflux incubated for 10 mins prior to KCl-induction by liquid scintillation counting; type: functional, cell-based
Chain of Voltage-gated potassium channel KCNQ3/KCNQ5 (O43525 whole entry): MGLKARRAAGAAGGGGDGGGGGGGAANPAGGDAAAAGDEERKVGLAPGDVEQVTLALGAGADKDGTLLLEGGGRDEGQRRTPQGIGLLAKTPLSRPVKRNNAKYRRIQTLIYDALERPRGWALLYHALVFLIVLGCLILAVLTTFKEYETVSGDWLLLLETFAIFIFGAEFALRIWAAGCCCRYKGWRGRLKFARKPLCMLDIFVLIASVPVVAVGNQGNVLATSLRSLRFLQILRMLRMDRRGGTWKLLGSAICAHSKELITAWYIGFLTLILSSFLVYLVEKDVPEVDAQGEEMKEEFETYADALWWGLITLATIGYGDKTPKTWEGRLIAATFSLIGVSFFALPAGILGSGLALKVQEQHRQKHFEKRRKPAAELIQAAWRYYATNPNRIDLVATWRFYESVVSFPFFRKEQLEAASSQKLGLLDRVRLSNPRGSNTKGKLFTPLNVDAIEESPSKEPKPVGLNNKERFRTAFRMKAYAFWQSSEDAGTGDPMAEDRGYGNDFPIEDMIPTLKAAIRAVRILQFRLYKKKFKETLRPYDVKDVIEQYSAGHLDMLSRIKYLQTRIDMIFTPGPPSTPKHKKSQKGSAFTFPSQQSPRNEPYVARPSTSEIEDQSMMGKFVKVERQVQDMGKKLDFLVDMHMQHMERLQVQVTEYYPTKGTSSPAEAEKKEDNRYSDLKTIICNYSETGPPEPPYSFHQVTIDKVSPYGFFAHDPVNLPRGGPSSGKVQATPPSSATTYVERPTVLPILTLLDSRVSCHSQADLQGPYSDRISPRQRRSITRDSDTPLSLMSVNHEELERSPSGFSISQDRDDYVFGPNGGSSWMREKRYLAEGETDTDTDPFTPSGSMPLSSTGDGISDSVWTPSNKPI
Chain of Voltage-gated potassium channel KCNQ3/KCNQ5 (Q9NR82 whole entry): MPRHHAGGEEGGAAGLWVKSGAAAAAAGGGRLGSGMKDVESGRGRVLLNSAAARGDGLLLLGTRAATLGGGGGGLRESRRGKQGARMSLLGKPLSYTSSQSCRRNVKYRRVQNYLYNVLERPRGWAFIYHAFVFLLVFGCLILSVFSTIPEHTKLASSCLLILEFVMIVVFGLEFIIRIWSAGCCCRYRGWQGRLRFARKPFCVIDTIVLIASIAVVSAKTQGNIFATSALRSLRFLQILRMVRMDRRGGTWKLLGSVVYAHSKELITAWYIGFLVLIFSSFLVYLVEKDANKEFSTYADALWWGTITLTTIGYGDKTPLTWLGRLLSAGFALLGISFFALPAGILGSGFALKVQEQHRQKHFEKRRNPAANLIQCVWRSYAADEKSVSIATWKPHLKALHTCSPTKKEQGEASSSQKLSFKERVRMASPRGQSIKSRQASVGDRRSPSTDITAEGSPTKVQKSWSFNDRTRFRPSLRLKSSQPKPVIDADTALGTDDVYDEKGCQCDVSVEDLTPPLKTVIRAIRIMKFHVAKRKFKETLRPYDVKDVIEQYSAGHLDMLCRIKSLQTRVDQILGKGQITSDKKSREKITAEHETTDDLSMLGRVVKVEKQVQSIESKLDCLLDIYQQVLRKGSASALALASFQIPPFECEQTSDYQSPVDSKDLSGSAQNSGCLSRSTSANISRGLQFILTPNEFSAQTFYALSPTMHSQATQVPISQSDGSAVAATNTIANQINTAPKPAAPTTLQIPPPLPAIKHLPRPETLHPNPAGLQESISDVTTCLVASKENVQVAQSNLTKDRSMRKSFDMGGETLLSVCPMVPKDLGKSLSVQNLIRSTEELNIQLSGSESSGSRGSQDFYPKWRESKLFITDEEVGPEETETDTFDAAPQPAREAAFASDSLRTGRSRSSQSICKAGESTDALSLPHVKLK

[4] = Agonist activity at KCNQ expressed in CHO cells assessed as increase in KCl-induced 86Rb+ efflux incubated for 10 mins prior to KCl-induction by liquid scintillation; type: functional, cell-based
[5] = system: Rattus norvegicus; assay: Toxicity in rat assessed as nonhemolytic anemia after 28 days administered with repeated doses; type: organism-based; details: in vivo, 672 h
[6] = system: Rattus norvegicus; assay: Antiepileptic activity in po dosed Sprague-Dawley rat assessed as latency in PTZ-induced seizure administered 30 mins prior to PTZ-challenge measured up to 15 minutes; type: functional
[7] = system: Rattus norvegicus; assay: Toxicity in po dosed rat assessed as nonhemolytic anemia after 14 days; type: organism-based; details: in vivo, 336 h
[8] = system: Cynomolgus monkey; assay: Toxicity in cynomolgus monkey assessed as nonhemolytic anemia after 28 days administered with repeated doses; type: organism-based, Macaca fascicularis; details: in vivo, 672 h
[9] = system: Rattus norvegicus; assay: Antiepileptic activity in po dosed Wistar rat assessed as latency in maximum electric shock-induced hind limb extension administered 30 mins prior to electric shock-challenge measured up to 6 secs; type: functional; details: Hindlimb
[10] = Half life in Sprague-Dawley rat at 2mg/kg, iv; type: ADME, organism-based; details: in vivo
Procedure, shortened: (§1)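 Rats received a single 2 mg/kg intravenous dose. Half-life and clearance were determined, and volume of distribution (Vz) was calculated from the terminal phase.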

[11] = Oral bioavailability in Sprague-Dawley rat at 2 mg/kg; type: ADME, organism-based; details: in vivo
[12] = Selectivity ratio of EC50 for KCNQ3/KCNQ5 to EC50 for KCNQ2/KCNQ3
[13] = Inhibition of L-type calcium channel
[14] = Activity at GABA(A) gated channel at 10 uM
[15] = system: Rattus norvegicus; assay: Volume of distribution during terminal phase in Sprague-Dawley rat at 2 mg/kg, iv; type: ADME, organism-based; set-up: dose 2 mg/kg, route intravenous; details: in vivo; procedure, shortened: as §1
[16] = Clearance in Sprague-Dawley rat at 2mg/kg, iv; type: ADME, organism-based; details: in vivo; procedure, shortened: as §1
[17] = Tmax in Sprague-Dawley rat at 2 mg/kg, po; type: ADME, organism-based; set-up: dose 2 mg/kg, route oral; details: in vivo
[18] = molecular target: Voltage-gated inwardly rectifying potassium channel KCNH2 (Homo sapiens, UniProt Q12809); assay: Inhibition of human ERG
Chain of Voltage-gated inwardly rectifying potassium channel KCNH2 (Q12809 whole entry): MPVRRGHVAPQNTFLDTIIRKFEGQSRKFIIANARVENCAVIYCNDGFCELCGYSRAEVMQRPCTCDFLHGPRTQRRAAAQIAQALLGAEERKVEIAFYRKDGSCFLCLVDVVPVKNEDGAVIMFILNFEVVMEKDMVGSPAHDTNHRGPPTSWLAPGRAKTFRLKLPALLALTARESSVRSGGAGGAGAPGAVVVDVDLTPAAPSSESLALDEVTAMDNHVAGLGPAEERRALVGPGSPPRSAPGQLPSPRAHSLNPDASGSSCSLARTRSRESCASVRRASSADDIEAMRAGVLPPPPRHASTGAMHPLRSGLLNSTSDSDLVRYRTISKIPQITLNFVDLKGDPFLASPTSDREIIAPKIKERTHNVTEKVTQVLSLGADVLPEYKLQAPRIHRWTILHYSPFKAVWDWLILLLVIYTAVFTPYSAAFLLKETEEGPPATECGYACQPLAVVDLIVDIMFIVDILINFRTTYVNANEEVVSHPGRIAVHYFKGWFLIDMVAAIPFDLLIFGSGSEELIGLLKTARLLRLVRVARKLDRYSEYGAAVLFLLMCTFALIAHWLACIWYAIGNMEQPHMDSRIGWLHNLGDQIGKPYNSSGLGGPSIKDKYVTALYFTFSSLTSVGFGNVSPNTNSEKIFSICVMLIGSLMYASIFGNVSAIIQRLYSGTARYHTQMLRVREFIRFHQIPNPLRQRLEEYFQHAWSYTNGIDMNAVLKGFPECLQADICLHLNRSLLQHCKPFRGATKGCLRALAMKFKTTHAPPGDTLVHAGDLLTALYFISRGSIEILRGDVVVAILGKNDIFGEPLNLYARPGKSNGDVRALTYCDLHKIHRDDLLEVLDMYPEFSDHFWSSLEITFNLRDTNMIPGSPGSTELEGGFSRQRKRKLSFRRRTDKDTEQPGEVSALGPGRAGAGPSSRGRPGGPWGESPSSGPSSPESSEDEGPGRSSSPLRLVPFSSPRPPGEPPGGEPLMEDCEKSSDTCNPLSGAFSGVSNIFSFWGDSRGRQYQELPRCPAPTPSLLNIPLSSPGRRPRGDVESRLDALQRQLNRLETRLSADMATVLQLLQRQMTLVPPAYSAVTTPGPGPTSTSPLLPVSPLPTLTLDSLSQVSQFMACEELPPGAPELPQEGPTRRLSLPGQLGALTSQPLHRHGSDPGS

[19] = molecular target: Sodium channel protein type 5 subunit alpha (Homo sapiens, UniProt Q14524); assay: Inhibition of NaV1.5

Chain of Voltage-gated potassium channel, KQT; KCNQ2(Kv7.2)/KCNQ3(Kv7.3) (O43526 whole entry): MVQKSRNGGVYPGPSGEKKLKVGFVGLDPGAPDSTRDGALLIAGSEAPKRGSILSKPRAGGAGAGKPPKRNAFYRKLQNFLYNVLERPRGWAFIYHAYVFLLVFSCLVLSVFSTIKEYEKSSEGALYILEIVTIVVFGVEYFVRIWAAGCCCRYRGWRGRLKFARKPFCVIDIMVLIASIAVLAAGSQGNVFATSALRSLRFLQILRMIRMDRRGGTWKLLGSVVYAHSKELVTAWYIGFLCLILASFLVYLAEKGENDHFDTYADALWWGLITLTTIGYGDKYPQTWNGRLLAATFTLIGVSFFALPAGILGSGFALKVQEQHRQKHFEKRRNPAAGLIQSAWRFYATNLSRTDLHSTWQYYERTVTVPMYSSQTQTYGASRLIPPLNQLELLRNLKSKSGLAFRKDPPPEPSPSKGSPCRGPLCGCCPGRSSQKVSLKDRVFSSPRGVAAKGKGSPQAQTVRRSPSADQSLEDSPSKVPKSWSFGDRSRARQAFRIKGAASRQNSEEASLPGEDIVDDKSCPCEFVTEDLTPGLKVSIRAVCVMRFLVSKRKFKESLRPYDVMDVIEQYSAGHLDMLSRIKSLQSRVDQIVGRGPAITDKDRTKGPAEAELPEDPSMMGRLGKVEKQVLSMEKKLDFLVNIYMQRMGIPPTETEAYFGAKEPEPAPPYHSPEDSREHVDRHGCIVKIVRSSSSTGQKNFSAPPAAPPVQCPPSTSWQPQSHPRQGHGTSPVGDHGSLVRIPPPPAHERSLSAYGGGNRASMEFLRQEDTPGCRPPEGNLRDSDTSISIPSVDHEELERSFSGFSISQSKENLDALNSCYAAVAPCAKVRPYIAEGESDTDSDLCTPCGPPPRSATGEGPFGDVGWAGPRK
Chain of Voltage-gated potassium channel, KQT; KCNQ2(Kv7.2)/KCNQ3(Kv7.3) (O43525 whole entry): as the sequence (O43525 whole entry) above

Compound | EC50 [1] [µM] | IC50 [2] [µM] | also measured
O=C(Nc1ccc(Cl)nc1)c1ccc(C(F)(F)F)cc1 | 0.32 | 2.9 | –
O=C(Nc1ccc(Cl)nc1)c1ccc(F)c(C(F)(F)F)c1 | 0.42 | 3.4 | –
COc1cccc(C(=O)Nc2ccc(Cl)nc2)c1 | 5.5 | – | –
O=C(Nc1ccc(Cl)nc1)c1ccc(S(=O)(=O)c2ccc(F)cc2)c(F)c1 | 0.07 | > 100 | –
O=C(Nc1cnc(Cl)nc1)c1cccc(Cl)c1 | 1.1 | 78 | EC50 [3]: 14 µM
O=C(Nc1ccc(Cl)nc1)c1ccc(SCc2ccc(F)cc2)c(F)c1 | 1.6 | > 100 | –
O=C(Nc1ccccc1)c1ccc(Cl)c(Cl)c1 | – | – | EC50 [4]: > 10 µM
O=C(Nc1ccc(O)nc1)c1ccc(F)c(F)c1 | > 10 | – | –
CSc1ccc(NC(=O)c2ccc(F)c(F)c2)cn1 | > 10 | – | –
O=C(Nc1ccc(Cl)nc1)c1ccc(Cl)c(F)c1 | 0.08 | 15 | –
O=C(Nc1ccc(Cl)nc1)c1cccc(F)c1 | 1.1 | 77 | –
Cc1ccc(C(=O)Nc2cnc(Cl)nc2)cc1F | 0.6 | 93 | EC50 [3]: 10 µM
CCOc1ccc(C(=O)Nc2ccc(Cl)nc2)cc1F | 0.57 | > 100 | –
O=C(Nc1ccc(Cl)nc1)c1ccc(-c2ccccc2)cc1 | 0.26 | > 30 | –
COc1ccc(NC(=O)c2ccc(F)c(F)c2)cn1 | > 10 | – | –
O=C(Nc1ccc(Cl)nc1)c1cccc(F)c1F | > 10 | – | –
CC(C)CS(=O)(=O)c1ccc(C(=O)Nc2ccc(Cl)nc2)cc1F | 0.26 | 54 | –
O=C(Nc1ccc(C(F)(F)F)nc1)c1ccc(F)c(F)c1 | > 10 | – | –
N#Cc1ccc(NC(=O)c2ccc(F)c(F)c2)cn1 | 10 | – | –
O=C(Nc1ccc(F)nc1)c1ccc(F)c(F)c1 | 4.8 | – | –
N#Cc1ccc(C(=O)Nc2ccc(Cl)nc2)cc1F | 1.1 | 51 | –
O=C(Nc1cccnc1)c1ccc(Cl)c(Cl)c1 | – | – | EC50 [4]: 6 µM
O=C(Nc1ccncc1)c1ccc(Cl)c(Cl)c1 | – | – | EC50 [4]: > 10 µM
CC(C)CSc1ccc(C(=O)Nc2ccc(Cl)nc2)cc1F | 0.14 | > 100 | –
N#Cc1cccc(C(=O)Nc2ccc(Cl)nc2)c1 | > 10 | – | –
Cc1ccc(NC(=O)c2ccc(F)c(F)c2)cn1 | 6.8 | – | –
O=C(Nc1ccc(Cl)nc1)c1ccc(F)cc1 | 0.98 | 66 | –
CC(C)Sc1ccc(C(=O)Nc2ccc(Cl)nc2)cc1F | 0.11 | 5.8 | –

Compound | EC50 [1] [µM] | IC50 [2] [µM] | also measured
O=C(Nc1ccc(N2CCOCC2)nc1)c1ccc(F)c(F)c1 | 7.8 | – | –
O=C(Nc1ccc(Cl)nc1)c1ccc(Cl)c(Cl)c1 | 0.67 | 17 | –
O=C(Nc1ccc(Cl)nc1)c1ccccc1F | > 10 | – | –
O=C(Nc1ccc(Cl)nc1)c1cccc(Cl)c1 | 0.27 | 41 | –
O=C(Nc1ccc(Cl)nc1)c1ccc(S(=O)(=O)Cc2ccc(F)cc2)c(F)c1 | 0.16 | > 100 | –
Cc1ccc(C(=O)Nc2ccc(Cl)nc2)cc1F | 0.28 | 33 | –
O=C(Nc1ccc(Cl)nc1)c1ccc(Cl)cc1 | – | 15 | –
O=C(Nc1ccc(Cl)nc1)c1cccc(C(F)(F)F)c1 | 0.39 | 5.8 | –
NS(=O)(=O)c1ccc(C(=O)Nc2ccc(Cl)nc2)cc1 | > 10 | – | –
O=C(Nc1ccc(Cl)nc1)c1ccc(F)c(Cl)c1 | 0.19 | 22 | –
O=C(Nc1ccc(Cl)nc1)c1ccc(Oc2ccccc2)c(F)c1 | 0.03 | 1.3 | –
O=C(Nc1ccc(NC2CC2)nc1)c1ccc(F)c(F)c1 | 2.7 | – | –
O=C(Nc1ccccn1)c1ccc(Cl)c(Cl)c1 | – | – | EC50 [4]: > 10 µM
O=C(Nc1ccc(Cl)nc1)c1ccc(F)c(F)c1 | 0.38 | 41 | Activity [5]: Toxic; ED50 [6]: 2.2 mg/kg; Activity [7]: Toxic; Activity [8]: Toxic; ED50 [9]: 1.5 mg/kg
O=C(Nc1ccc(Cl)nc1)c1ccc(NCCc2ccccc2)c(F)c1 | 0.18 | > 100 | –
O=C(Nc1ccc(Cl)nc1)c1ccc(Oc2ccccc2)cc1 | 0.01 | 1.9 | –
COc1ccc(C(=O)Nc2ccc(Cl)nc2)cc1F | 3.2 | > 100 | –
O=C(Nc1ccc(Cl)nc1)c1ccc(C(F)(F)F)c(F)c1 | 0.37 | 3.4 | –
O=C(Nc1ccc(Cl)nc1)c1ccccc1 | 1.6 | > 100 | –
O=C(Nc1cnc(Cl)nc1)c1ccc(Cl)c(F)c1 | 0.41 | 49 | EC50 [3]: 9 µM
O=C(Nc1cnc(Cl)nc1)c1cccc(C(F)(F)F)c1 | 4.3 | 35 | EC50 [3]: 28 µM
O=C(Nc1ccc(Cl)nc1)c1ccc(Sc2ccc(F)cc2)c(F)c1 | 0.08 | > 100 | –
O=C(Nc1cnc(Cl)nc1)c1ccc(F)c(F)c1 | 0.69 | > 100 | half-life [10]: 72 min; bioavailability [11]: 63%; EC50 [3]: 14.3 µM; ED50 [6]: < 1 mg/kg; Ratio EC50 [12]: 20; IC50 [13]: > 30 µM; Activity [14]: inactive; Vz/F [15]: 1.804 L/kg; ED50 [9]: 1.5 mg/kg; clearance [16]: 17.3 mL/min/kg; Tmax [17]: 30 min; IC50 [18]: > 30 µM; IC50 [19]: > 30 µM
CC(C)Oc1ccc(C(=O)Nc2ccc(Cl)nc2)cc1F | 0.17 | > 100 | –
O=C(Nc1ccc(N2CCCC2)nc1)c1ccc(F)c(F)c1 | 0.48 | – | –
O=C(Nc1cnc(Cl)nc1)c1cccc(F)c1 | 7.2 | > 100 | EC50 [3]: 23 µM
Cc1ccc(C(=O)Nc2ccc(Cl)nc2)cc1C | 0.69 | > 100 | –

Source: ChEMBL document CHEMBL2046284, “N-Pyridyl and Pyrimidine Benzamides as KCNQ2/Q3 Potassium Channel Openers for the Treatment of Epilepsy” (ACS Med Chem Lett, 2011)
